The species entered for experiment [1] is Homo sapiens. The experiment in a line: Selectivity ratio of EC50 for P2Y2 receptor Y269F mutant (unknown origin) to EC50 for wild type P2Y2 receptor (unknown origin).
The species named for experiment [2] is Homo sapiens. The experiment in a line: Selectivity ratio of EC50 for P2Y2 receptor R194H mutant (unknown origin) to EC50 for wild type P2Y2 receptor (unknown origin).
The species entered for experiment [3] is Homo sapiens. The experiment in a line: Selectivity ratio of EC50 for P2Y2 receptor Y288F mutant (unknown origin) to EC50 for wild type P2Y2 receptor (unknown origin).
Experiment [4] has as its system P2Y purinoceptor 2 (Homo sapiens), P41231 [R292A]. The experiment in a line: Agonist activity at P2Y2 receptor R292A mutant (unknown origin) expressed in human 1321N1 astrocytoma cells assessed as increase in intracellular calcium mobilization after 1 hr by Fluo-4 AM dye based fluorescence assay. The class given is functional, cell-based. The method, boiled down:
(§1)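 Human 1321N1 astrocytoma cells stably carrying wt or point-mutant human P2Y2R, introduced by retrovirus and selected with G418, plated at 50000 cells/well the day before. Cells loaded with fluo-4 AM plus Pluronic F-127 in HBSS for 1 h, then washed. Agonist added at graded concentrations, fluorescence read at ex 488/em 525 nm. […] Carbachol 100 μM acting on endogenous M3 served as the maximum reference.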
For orientation: Calcium assays in cells follow changes in intracellular calcium, usually with a dye or a luminescent sensor.

For experiment [5], the species on record is Homo sapiens. The experiment in a line: Selectivity ratio of EC50 for P2Y2 receptor F111A mutant (unknown origin) to EC50 for wild type P2Y2 receptor (unknown origin).
The species entered for experiment [6] is Homo sapiens. Put plainly: Selectivity ratio of EC50 for P2Y2 receptor Y268F mutant (unknown origin) to EC50 for wild type P2Y2 receptor (unknown origin).
For experiment [7], the target named is P2Y purinoceptor 2 (Homo sapiens, UniProt P41231, Y288F). Put plainly: (§2) Agonist activity at P2Y2 receptor Y288F mutant (unknown origin) expressed in human 1321N1 astrocytoma cells assessed as increase in intracellular calcium mobilization after 1 hr by Fluo-4 AM dye based fluorescence assay. The class given is functional, cell-based. An outline of the steps: as §1
Chain of P2Y purinoceptor 2 (Homo sapiens, UniProt P41231, Y288F) (P41231 whole entry Y288F): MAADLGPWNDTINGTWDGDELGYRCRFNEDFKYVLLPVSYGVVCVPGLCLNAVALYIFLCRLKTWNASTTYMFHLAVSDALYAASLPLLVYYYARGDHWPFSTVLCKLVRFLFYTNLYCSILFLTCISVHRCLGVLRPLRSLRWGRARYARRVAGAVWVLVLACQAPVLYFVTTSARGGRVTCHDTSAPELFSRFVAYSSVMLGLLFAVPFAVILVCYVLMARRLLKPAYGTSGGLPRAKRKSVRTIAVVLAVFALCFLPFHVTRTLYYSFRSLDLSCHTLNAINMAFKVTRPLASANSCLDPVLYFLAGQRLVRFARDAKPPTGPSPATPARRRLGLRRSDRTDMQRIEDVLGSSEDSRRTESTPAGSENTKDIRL

Experiment [8] concerns the target P2Y purinoceptor 2 (Homo sapiens, UniProt P41231, H184A). Put plainly: Agonist activity at P2Y2 receptor H184A mutant (unknown origin) expressed in human 1321N1 astrocytoma cells assessed as increase in intracellular calcium mobilization after 1 hr by Fluo-4 AM dye based fluorescence assay. The class given is functional, cell-based. The method, boiled down: as §1

For experiment [9], the species on record is Homo sapiens. The experiment in a line: Selectivity ratio of EC50 for P2Y2 receptor R194A mutant (unknown origin) to EC50 for wild type P2Y2 receptor (unknown origin).
The species named for experiment [10] is Homo sapiens. Put plainly: Selectivity ratio of EC50 for P2Y2 receptor Y114F mutant (unknown origin) to EC50 for wild type P2Y2 receptor (unknown origin).
Experiment [11] concerns P2Y purinoceptor 2 (Homo sapiens), P41231 [R265A]. Put plainly: Agonist activity at P2Y2 receptor R265A mutant (unknown origin) expressed in human 1321N1 astrocytoma cells assessed as increase in intracellular calcium mobilization after 1 hr by Fluo-4 AM dye based fluorescence assay. The class given is functional, cell-based. The method, boiled down: as §1
Chain of P2Y purinoceptor 2 (Homo sapiens), P41231 [R265A] (P41231 whole entry R265A): as the sequence (P41231 whole entry Y288F) above, with R265A, F288Y counted along it
The target of experiment [12] is P2Y purinoceptor 2 (Homo sapiens, UniProt P41231, S193A). Put plainly: Agonist activity at P2Y2 receptor S193A mutant (unknown origin) expressed in human 1321N1 astrocytoma cells assessed as increase in intracellular calcium mobilization after 1 hr by Fluo-4 AM dye based fluorescence assay. The class given is functional, cell-based. The method, boiled down:
as §1

In experiment [13] the test system is P2Y purinoceptor 2 (Homo sapiens), P41231 [R110A]. The experiment in a line: Agonist activity at P2Y2 receptor R110A mutant (unknown origin) expressed in human 1321N1 astrocytoma cells assessed as increase in intracellular calcium mobilization after 1 hr by Fluo-4 AM dye based fluorescence assay. The class given is functional, cell-based. The method, boiled down: as §1
Chain of P2Y purinoceptor 2 (Homo sapiens), P41231 [R110A] (P41231 whole entry R110A): as the sequence (P41231 whole entry Y288F) above, with R110A, F288Y counted along it

Experiment [14] deals with P2Y purinoceptor 2 (Homo sapiens), P41231 [Y288A]. The experiment in a line: Agonist activity at P2Y2 receptor Y288A mutant (unknown origin) expressed in human 1321N1 astrocytoma cells assessed as increase in intracellular calcium mobilization after 1 hr by Fluo-4 AM dye based fluorescence assay. The class given is functional, cell-based. The method, boiled down: as §1
Chain of P2Y purinoceptor 2 (Homo sapiens), P41231 [Y288A] (P41231 whole entry Y288A): as the sequence (P41231 whole entry Y288F) above, with F288A counted along it

The species entered for experiment [15] is Homo sapiens. Put plainly: Agonist activity at P2Y2 receptor R194A mutant (unknown origin) expressed in human 1321N1 astrocytoma cells assessed as increase in intracellular calcium mobilization after 1 hr by Fluo-4 AM dye based fluorescence assay. The class given is cell-based. The method, boiled down:
as §1

Experiment [16] is filed under the species Homo sapiens. Put plainly: Selectivity ratio of EC50 for P2Y2 receptor S193A mutant (unknown origin) to EC50 for wild type P2Y2 receptor (unknown origin).
Experiment [17] has as its target T1, P2Y purinoceptor 2 (Homo sapiens, UniProt P41231). Put plainly: Agonist activity at wild type P2Y2 receptor (unknown origin) expressed in human 1321N1 astrocytoma cells assessed as increase in intracellular calcium mobilization after 1 hr by Fluo-4 AM dye based fluorescence assay. The class given is functional, cell-based. An outline of the steps: as §1
Experiment [18] is filed under the species Homo sapiens. Put plainly: Selectivity ratio of EC50 for P2Y2 receptor F261A mutant (unknown origin) to EC50 for wild type P2Y2 receptor (unknown origin).
For experiment [19], the species on record is Homo sapiens. The experiment in a line: Selectivity ratio of EC50 for P2Y2 receptor R272A mutant (unknown origin) to EC50 for wild type P2Y2 receptor (unknown origin).
In experiment [20] the test system is P2Y purinoceptor 2 (Homo sapiens), P41231 [Y114F]. Put plainly: Agonist activity at P2Y2 receptor Y114F mutant (unknown origin) expressed in human 1321N1 astrocytoma cells assessed as increase in intracellular calcium mobilization after 1 hr by Fluo-4 AM dye based fluorescence assay. The class given is functional, cell-based. The method, boiled down: as §1
Chain of P2Y purinoceptor 2 (Homo sapiens), P41231 [Y114F] (P41231 whole entry Y114F): as the sequence (P41231 whole entry Y288F) above, with Y114F, F288Y counted along it

Experiment [21] is filed under the species Homo sapiens. Put plainly: Selectivity ratio of EC50 for P2Y2 receptor H184A mutant (unknown origin) to EC50 for wild type P2Y2 receptor (unknown origin).
Experiment [22] relates to P2Y purinoceptor 2 (Homo sapiens), P41231 [F261A]. The experiment in a line: Agonist activity at P2Y2 receptor F261A mutant (unknown origin) expressed in human 1321N1 astrocytoma cells assessed as increase in intracellular calcium mobilization after 1 hr by Fluo-4 AM dye based fluorescence assay. The class given is functional, cell-based. The method, boiled down: as §1
Chain of P2Y purinoceptor 2 (Homo sapiens), P41231 [F261A] (P41231 whole entry F261A): as the sequence (P41231 whole entry Y288F) above, with F261A, F288Y counted along it

For experiment [23], the species on record is Homo sapiens. Put plainly: Antagonist activity at […] P2Y2 receptor R194H mutant (unknown origin) expressed in human 1321N1 astrocytoma cells assessed as inhibition of UTP-induced increase in intracellular calcium mobilization preincubated for 30 mins followed by UTP addition measured after 1 hr by Fluo-4 AM dye based fluorescence assay. The class given is cell-based. The method, boiled down:
(§3)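 Stably transduced 1321N1 cells expressing wt or mutant human P2Y2R were loaded with fluo-4 AM/Pluronic F-127 in HBSS for 1 h. Test compound was preincubated for 30 min, then UTP was injected at the EC80 determined for each cell line. Calcium fluorescence was read at ex 488/em 525 nm. IC50 was obtained by nonlinear regression, n ≥ 3.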

Experiment [24] concerns the target T1, P2Y purinoceptor 2. Put plainly: Antagonist activity at wild type P2Y2 receptor (unknown origin) expressed in human 1321N1 astrocytoma cells assessed as inhibition of UTP-induced increase in intracellular calcium mobilization preincubated for 30 mins followed by UTP addition measured after 1 hr by Fluo-4 AM dye based fluorescence assay. The class given is functional, cell-based. The method, boiled down:
as §3

For experiment [25], the system named is P2Y purinoceptor 2 (Homo sapiens), P41231 [Y114F]. Put plainly: Antagonist activity at […] P2Y2 receptor Y114F mutant (unknown origin) expressed in human 1321N1 astrocytoma cells assessed as inhibition of UTP-induced increase in intracellular calcium mobilization preincubated for 30 mins followed by UTP addition measured after 1 hr by Fluo-4 AM dye based fluorescence assay. The class given is functional, cell-based. The method, boiled down: as §3

The species entered for experiment [26] is Homo sapiens. The experiment in a line: Antagonist activity at […] P2Y2 receptor Y114A mutant (unknown origin) expressed in human 1321N1 astrocytoma cells assessed as inhibition of UTP-induced increase in intracellular calcium mobilization preincubated for 30 mins followed by UTP addition measured after 1 hr by Fluo-4 AM dye based fluorescence assay. The class given is cell-based. An outline of the steps:
as §3

The subject of experiment [27] is P2Y purinoceptor 2 (Homo sapiens), P41231 [Y288F]. The experiment is described as §2. The class given is functional, cell-based. The method, boiled down:
as §1

Experiment [28] is filed under the species Homo sapiens. Put plainly: Selectivity ratio of IC50 for P2Y2 receptor Y288F mutant (unknown origin) to IC50 for wild type P2Y2 receptor (unknown origin). The method, boiled down:
(§4)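 Human P2Y2R, wild type or single point mutant, retrovirally transduced into 1321N1 astrocytoma cells and selected with G418. Cells were seeded at 50000/well overnight, loaded with fluo-4 AM for 1 h in HBSS, and preincubated with antagonist for 30 min. UTP was then injected at its EC80 for that cell line. Calcium fluorescence was read at ex 488/em 525 nm. IC50 was fitted by nonlinear regression (n ≥ 3), and the ratio was taken as mutant IC50 over wild-type IC50.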

Experiment [29] is filed under the species Homo sapiens. The experiment in a line: Selectivity ratio of IC50 for P2Y2 receptor Y114F mutant (unknown origin) to IC50 for wild type P2Y2 receptor (unknown origin). The method, boiled down: as §4
Experiment [30] is filed under the species Homo sapiens. Put plainly: Selectivity ratio of IC50 for P2Y2 receptor R194H mutant (unknown origin) to IC50 for wild type P2Y2 receptor (unknown origin).
For experiment [31], the species on record is Homo sapiens. The experiment in a line: Selectivity ratio of IC50 for P2Y2 receptor F261A mutant (unknown origin) to IC50 for wild type P2Y2 receptor (unknown origin).
Experiment [32] is filed under the species Homo sapiens. Put plainly: Selectivity ratio of IC50 for P2Y2 receptor Y268F mutant (unknown origin) to IC50 for wild type P2Y2 receptor (unknown origin). The method, boiled down: as §4

The structures appear in SMILES notation. Calls of active or inactive are those of the source. No cut-off for these calls is given here.

T1 sequence (P41231 whole entry): as the sequence (P41231 whole entry Y288F) above, with F288Y counted along it
Chain of P2Y purinoceptor 2 (Homo sapiens), P41231 [R292A] (P41231 whole entry R292A): as the sequence (P41231 whole entry Y288F) above, with F288Y, R292A counted along it
Chain of P2Y purinoceptor 2 (Homo sapiens, UniProt P41231, H184A) (P41231 whole entry H184A): as the sequence (P41231 whole entry Y288F) above, with H184A, F288Y counted along it
Chain of P2Y purinoceptor 2 (Homo sapiens), P41231 [Y288F] (P41231 whole entry Y288F): as the sequence (P41231 whole entry Y288F) above
Chain of P2Y purinoceptor 2 (Homo sapiens, UniProt P41231, S193A) (P41231 whole entry S193A): as the sequence (P41231 whole entry Y288F) above, with S193A, F288Y counted along it

By EC50 is commonly meant the concentration that produces a half-maximal response. `O=c1ccn([C@@H]2O[C@H](COP(=O)(O)OP(=O)(O)OP(=O)(O)O)[C@@H](O)[C@H]2O)c(=O)[nH]1` [URIDINE TRIPHOSPHATE]: the Ratio EC50 in the experiment listed under Homo sapiens [1] was 10 to 50; in the experiment filed under Homo sapiens [2], 50; in the experiment filed under Homo sapiens [3] it was 150; in the experiment filed under Homo sapiens [5] it was 10 to 50; in the experiment listed under Homo sapiens [6] it was 10 to 50; in the experiment listed under Homo sapiens [9] it was 10 to 50. The Ratio EC50 in the experiment filed under Homo sapiens [10] was 300; in the experiment listed under Homo sapiens [16], 10 to 50; in the experiment listed under Homo sapiens [18], 100; in the experiment listed under Homo sapiens [19], 350; in the experiment listed under Homo sapiens [21], greater than 100. Also, the result in experiment [4], in experiment [11], in [13] and in experiment [14] was inactive. In addition, the 50% effective concentration (EC50) on P2Y purinoceptor 2 [7] was 911 nM; at P2Y purinoceptor 2 [8], 996 nM; on P2Y purinoceptor 2 [12], 70.6 nM; at P2Y purinoceptor 2 [17], 5.61 nM. Moreover, the outcome (in the experiment filed under Homo sapiens [15]; in experiment [20]; in experiment [22]) was Active.
As to `Cc1cccc(Nc2ccc(Nc3cc(S(=O)(=O)O)c(N)c4c3C(=O)c3ccccc3C4=O)cc2C(=O)O)c1C`, the inhibition entry (in the experiment filed under Homo sapiens [23]; at P2Y purinoceptor 2 [24]; in experiment [25]) was “Active” in each case.
For `Nc1c(S(=O)(=O)O)cc(Nc2ccc(Nc3ccccc3Cl)c(C(=O)O)c2)c2c1C(=O)c1ccccc1C2=O`, the inhibition entry at P2Y purinoceptor 2 [24] is “Active”.
Turning to `Nc1ncnc2c1ncn2[C@@H]1O[C@H](COP(=O)(O)OP(=O)(O)OP(=O)(O)O)[C@@H](O)[C@H]1O`, the Ratio EC50 in the experiment listed under Homo sapiens [19] was found to be 350.
Consider `Nc1c(S(=O)(=O)O)cc(Nc2ccccc2)c2c1C(=O)c1ccccc1C2=O`, for which the inhibition result (in the experiment filed under Homo sapiens [23]; in the experiment listed under Homo sapiens [26]; at P2Y purinoceptor 2 [24]; in experiment [25]) was “Active” throughout.
Take `Nc1ncnc2c1ncn2[C@@H]1O[C@H](COP(=O)(O)OP(=O)(O)OP(=O)(O)OP(=O)(O)OC[C@@H]2O[C@H](n3cnc4c(N)ncnc43)[C@@H](O)[C@H]2O)[C@@H](O)[C@H]1O`: the Ratio EC50 is 25 in the experiment filed under Homo sapiens [2] and greater than 4000 in the experiment listed under Homo sapiens [19]. The result (in experiment [4]; in experiment [27]; in experiment [11]; in experiment [13]; in experiment [14]; in the experiment listed under Homo sapiens [15]) was inactive. Moreover, the result in [20] and in experiment [22] was inactive.
For `Cc1ccc2c(c1)C=Cc1cc(C)ccc1C2c1cn(Cc2ccc(C(=O)Nc3nnn[nH]3)o2)c(=O)[nH]c1=S`, the Ratio IC50 in the experiment filed under Homo sapiens [28], in the experiment filed under Homo sapiens [29], in the experiment listed under Homo sapiens [30], in the experiment filed under Homo sapiens [31] and in the experiment filed under Homo sapiens [32] was less than 3 in each case. For the same compound, at P2Y purinoceptor 2 [24], the inhibition result is “Active”.
Turning to `CSc1nc(N)c2ncn([C@@H]3O[C@H](COP(=O)(O)OP(=O)(O)OP(=O)(O)O)[C@@H](O)[C@H]3O)c2n1`, the Ratio EC50 in the experiment filed under Homo sapiens [19] turned out to be 350.

The values are drawn from ChEMBL document CHEMBL4017533, “Molecular Recognition of Agonists and Antagonists by the Nucleotide-Activated G Protein-Coupled P2Y2 Receptor” (J Med Chem, 2017).
